From ChEMBL document CHEMBL3526015, “Metabolism of the c-Fos/activator protein-1 inhibitor T-5224 by multiple human UDP-glucuronosyltransferase isoforms” (Drug Metab Dispos, 2011)

Assays:
Format in all cases: ADME
[1] = system: Liver microsome; experiment: Drug metabolism in human liver microsomes assessed as T-5224 acyl O-glucuronide formation at 10 uM after 10 mins in presence of beta-estradiol by HPLC method
Summary of the method: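 Pooled human liver microsomes or recombinant UGT1A1 were incubated with 10 μM T-5224, 2 mM UDPGA and β-estradiol at 0–500 μM (2% DMSO), in Tris-HCl/MgCl2/alamethicin buffer. Incubation was 10 min (liver microsomes) or 60 min (UGT1A1) at 37°C. G2/G3 were read by HPLC at 290 nm, as mean ± SD, n = 3.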

[2] = system: Liver microsome; experiment: Drug metabolism in human liver microsomes assessed as Vmax/Km ratio for T-5224 hydroxyl O-glucuronide formation per mg protein after 10 to 60 mins by HPLC method
Summary of the method: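 Pooled liver (0.5 mg protein/mL) or intestinal (0.25 mg protein/mL) microsomes in 50 mM Tris-HCl pH 7.5, 8 mM MgCl2, alamethicin, 2% DMSO. T-5224 at 1–50 μM, 5 min preincubation at 37°C, started with 2 mM UDPGA. Incubated 10 min, or 20 min for intestinal microsomes at 1–5 μM. Acetonitrile stop, glucuronides by HPLC at 290 nm. Triplicates fitted to a substrate-inhibition model.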

[3] = biological target: T1, Cytochrome P450 1A2 (Homo sapiens, UniProt P05177); experiment: Drug metabolism assessed as human CYP1A2-mediated metabolite formation at 2 uM after 30 mins by HPLC method; details: recombinant enzyme, 0.5 h
T1 sequence (P05177 whole entry): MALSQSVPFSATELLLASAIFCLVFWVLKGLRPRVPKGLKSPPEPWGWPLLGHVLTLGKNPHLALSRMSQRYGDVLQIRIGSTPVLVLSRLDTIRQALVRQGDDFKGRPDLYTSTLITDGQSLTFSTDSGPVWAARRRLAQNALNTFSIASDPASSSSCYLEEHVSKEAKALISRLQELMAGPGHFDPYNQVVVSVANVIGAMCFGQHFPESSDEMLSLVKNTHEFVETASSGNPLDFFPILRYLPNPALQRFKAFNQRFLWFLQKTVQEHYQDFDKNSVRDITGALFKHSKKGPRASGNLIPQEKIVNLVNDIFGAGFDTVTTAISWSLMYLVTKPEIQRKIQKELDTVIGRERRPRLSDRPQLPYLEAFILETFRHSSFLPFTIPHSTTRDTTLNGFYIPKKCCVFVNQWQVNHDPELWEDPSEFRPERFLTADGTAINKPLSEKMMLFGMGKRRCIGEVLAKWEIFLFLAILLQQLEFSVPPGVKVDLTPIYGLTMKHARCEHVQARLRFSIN
Summary of the method: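 Each recombinant human P450 was used at 50 pmol/mL with an NADPH-generating system and 2 μM 14C-T-5224 (0.5% DMSO final). Buffer was 100 mM Tris-HCl pH 7.5, except 100 mM potassium phosphate pH 7.4 for CYP2A6 and CYP2C9*1. Incubation ran 30 min at 37°C and was stopped with acetonitrile/methanol. Radioactive metabolite peaks were detected by C18 HPLC.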

O=C(O)CCc1cc(C(=O)c2ccc(OC3CCCC3)cc2O)ccc1OCc1ccc2c(O)noc2c1
Drug metabolism [1]: metabolite_not_detected | Vmax/Km [2]: 19.5 µL/min | Drug metabolism [3]: metabolite_not_detected
